Source: ChEMBL document CHEMBL3352171, “Synthesis and biological evaluation of andrographolide analogues as anti-cancer agents” (Eur J Med Chem, 2014)

Assay: Induction of glutathione reactivity in pH 7.4 PBS buffer assessed as compound formation at 10 mM Andrographolide-14a-O iodoacetate and 10 mM GSH at 50 degC incubated for 8 hrs under argon atmosphere by reverse phase HPLC method
Format: physicochemical
Settings: pH 7.4, 8 h, 10000 µM
In short: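 Ethanolic compound and GSH added to PBS, final 10 mM each with buffer at 2 mM, heated at 50 °C for 8 h.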

For `C=C1CC[C@@H]2[C@](C)(CO)[C@H](O)CC[C@@]2(C)[C@@H]1CC(SC[C@H](NC(=O)CC[C@H](N)C(=O)O)C(=O)NCC(=O)O)C1=CCOC1=O` (single isomer, unassigned; diastereomer 1), the Drug metabolism was “metabolite_detected”.
